Activity calls are given as the source filed them. The rule behind the calls is not given here.
How the values were obtained:
[1] = biological target: T1, Corticotropin-releasing factor receptor 1 (Homo sapiens, UniProt P34998); assay: Displacement of [125I]CRF from human corticotropin-releasing factor receptor 1 expressed in CHO-K1 cells after 2 hrs by gamma counting; format: cell-based
T1 sequence (P34998 whole entry): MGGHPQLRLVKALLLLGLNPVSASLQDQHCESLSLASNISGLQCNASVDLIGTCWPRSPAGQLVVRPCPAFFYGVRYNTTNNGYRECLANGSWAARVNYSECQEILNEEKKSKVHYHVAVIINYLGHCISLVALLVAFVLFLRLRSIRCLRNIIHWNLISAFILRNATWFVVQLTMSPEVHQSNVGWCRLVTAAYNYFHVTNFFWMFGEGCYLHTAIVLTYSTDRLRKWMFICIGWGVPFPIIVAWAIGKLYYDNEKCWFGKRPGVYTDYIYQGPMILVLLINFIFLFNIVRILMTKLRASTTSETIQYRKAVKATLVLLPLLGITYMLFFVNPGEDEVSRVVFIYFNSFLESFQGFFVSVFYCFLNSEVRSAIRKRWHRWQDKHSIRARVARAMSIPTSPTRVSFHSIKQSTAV
How it was run: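 Crude membranes prepared from CRF1-expressing CHO-K1 cells in 50 mmol/l Tris-HCl with 10 mmol/l MgCl2, 2 mmol/l EDTA and aprotinin. Membranes incubated with 0.5 nmol/l (stock) ¹²⁵I human/rat CRF and compound (1–10,000 nmol/l) for 2 h at room temperature. Reaction ended by centrifugation, pellet washed with PBS/0.01% Triton X-100. IC50 of specific binding taken from concentration–response curves.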

[2] = biological target: T1, Corticotropin-releasing factor receptor 1; assay: Antagonist activity at human corticotropin-releasing factor receptor 1 expressed in CHO-K1 cells assessed as inhibition of CRF-induced cAMP production after 15 mins by enzyme immunoassay; format: functional, cell-based
How it was run: (§1)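 CHO-K1 cells expressing CRF1 seeded at 1 × 10⁴ cells/well and incubated overnight. Cells washed with F-12, then preincubated 10 min at 37 °C in F-12 with 1 mmol/l IBMX. Compound (1–10,000 nmol/l) added with medium containing 10 nmol/l CRF (stock), then 15 min at 37 °C. Cells chilled and cAMP measured by enzyme immunoassay, blank-corrected; IC50 taken from concentration–response curves.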

Rattus norvegicus [3] = assay: Anxiolytic activity in swim stress-loaded Sprague-Dawley rat assessed as increase in time spent in open arms at 3 mg/kg, po after 1 hr by plus-maze test; format: functional, organism-based; set-up: dose 3 mg/kg
How it was run: (§2)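 Male Sprague–Dawley rats (230–280 g) given 0.5% MC vehicle or compound orally 1 h before testing. Rats forced to swim 90 s in 22 °C water, then placed at the maze centre facing a closed arm. Behaviour video-tracked for 5 min; time in open arms and open-arm entries scored. 16 rats per group, mean ± S.E.; Dunnett test against vehicle.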

[4] = Half life in rat at 0.3 mg/kg, iv; format: ADME, organism-based; set-up: dose 0.3 mg/kg, route intravenous; conditions: in vivo
How it was run: (§3)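 Fasted male rats (n = 4) dosed intravenously at 0.3 mg/kg. Samples ice-chilled and centrifuged to plasma, then stored at −70 °C. AUC, T1/2, Vss and CL taken from the plasma concentration time course.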

[5] = Volume of distribution at steady state in rat at 0.3 mg/kg, iv; format: ADME, organism-based; set-up: dose 0.3 mg/kg, route intravenous; conditions: in vivo, read-out: Vdss; how it was run: as §3
[6] = Oral bioavailability in rat at 3 mg/kg; format: ADME, organism-based; conditions: in vivo
[7] = Tmax in rat at 3 mg/kg, po; format: ADME, organism-based; set-up: dose 3 mg/kg, route oral; conditions: in vivo
How it was run: (§4)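 Fasted male rats (n = 4) given 3 mg/kg orally in saline with 0.5% MC (w/v). Jugular vein blood (heparinized syringe) taken at 1, 2, 4, 6, 8, 24, 48, 72 h. Plasma obtained by centrifugation and stored at −70 °C. AUC, Cmax, Tmax and T1/2 derived from the plasma concentration time course.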

[8] = biological target: T2, Corticotropin-releasing factor receptor 1 (Rattus norvegicus, UniProt P35353); assay: Displacement of [125I]CRF from corticotropin-releasing factor receptor 1 in rat brain membranes after 2 hrs by gamma counting; format: cell membranes
T2 sequence (P35353 whole entry): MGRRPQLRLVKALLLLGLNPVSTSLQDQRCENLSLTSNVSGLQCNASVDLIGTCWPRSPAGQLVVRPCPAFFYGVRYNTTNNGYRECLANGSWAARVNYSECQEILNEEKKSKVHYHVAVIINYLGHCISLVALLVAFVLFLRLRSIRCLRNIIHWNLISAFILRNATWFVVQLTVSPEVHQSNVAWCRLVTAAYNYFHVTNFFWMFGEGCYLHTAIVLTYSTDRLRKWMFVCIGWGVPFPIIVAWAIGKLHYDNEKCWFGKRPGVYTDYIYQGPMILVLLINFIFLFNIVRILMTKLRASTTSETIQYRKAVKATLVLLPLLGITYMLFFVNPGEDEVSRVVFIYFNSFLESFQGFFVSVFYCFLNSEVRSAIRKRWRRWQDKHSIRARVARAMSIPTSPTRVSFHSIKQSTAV

[9] = Ratio of drug level in brain to plasma in rat at 3 mg/kg, po after 1 hr; format: ADME, organism-based; set-up: dose 3 mg/kg, route oral; conditions: read-out: BPR
[10] = Cmax in rat at 3 mg/kg, po; format: ADME, organism-based; set-up: dose 3 mg/kg, route oral; conditions: in vivo; how it was run: as §4
[11] = Half life in rat at 3 mg/kg, po; format: ADME, organism-based; set-up: dose 3 mg/kg, route oral; conditions: in vivo; how it was run: as §4
[12] = biological target: T2, Corticotropin-releasing factor receptor 1; assay: Antagonist activity at rat corticotropin-releasing factor receptor 1 expressed in CHO-K1 cells assessed as inhibition of CRF-induced cAMP production after 15 mins by enzyme immunoassay; format: functional, cell-based; how it was run: as §1
[13] = AUC (infinity) in rat at 3 mg/kg, po; format: ADME, organism-based; set-up: time infinity, dose 3 mg/kg, route oral; conditions: plasma; how it was run: as §4
Rattus norvegicus [14] = assay: Anxiolytic activity in swim stress-loaded Sprague-Dawley rat assessed as increase in time spent in open arms at 10 mg/kg, po after 1 hr by plus-maze test; format: functional, organism-based; set-up: dose 10 mg/kg; how it was run: as §2
[15] = Total clearance in rat at 0.3 mg/kg, iv; format: ADME, organism-based; set-up: dose 0.3 mg/kg, route intravenous; conditions: in vivo; how it was run: as §3
[16] = AUC (infinity) in rat at 0.3 mg/kg, iv; format: ADME, organism-based; set-up: time infinity, dose 0.3 mg/kg, route intravenous; conditions: plasma; how it was run: as §3

| IC50 [1] [nM] | EC50 [2] [nM] | Compound | further results |
| --- | --- | --- | --- |
| 600 | – | CCC(CC)Nc1c2c(nc3c(-c4ccc(OC)c(OC)c4)c(C)nn13)CCC2 | – |
| 35 | 75 | CCC(CC)Nc1c2c(nc3c(-c4ccc(OC)cc4C)c(C)nn13)COC2 | – |
| 37 | 200 | CCC(CC)Nc1c2c(nc3c(-c4ccc(Cl)cc4Cl)c(C)nn13)CCC2 | – |
| 22 | 66 | CCC(CC)Nc1c2c(nc3c(-c4ccc(OC)cc4Cl)c(C)nn13)COC2 | – |
| 240 | – | CCC(CC)Nc1c2c(nc3c(-c4ccc(OC)cc4C)cnn13)CCC2 | – |
| 71 | – | CCOc1ccc(-c2c(C)nn3c(NC(CC)CC)c4c(nc23)CCC4)c(Cl)c1 | – |
| 7 | 4 | CCC(CC)Nc1c2c(nc3c(-c4ccc(OC)cc4Cl)c(C)nn13)CCO2 | – |
| 72 | 920 | CCC(CC)Nc1c2c(nc3c(-c4ccc(C)cc4C)c(C)nn13)CCC2 | – |
| 93 | – | CCC(CC)Nc1c2c(nc3c(-c4ccc(F)cc4C)c(C)nn13)CCC2 | – |
| – | – | CCC(CC)Nc1cc(C)nc2c(-c3ccc(OC)cc3C)c(C)nn12 | IC50 [2]: 10 nM |
| 80 | – | CCC(CC)Nc1c2c(nc3c(-c4ccc(OC)cc4C)c(C)nn13)CCS2 | – |
| 3 | 200 | CCC(CC)Nc1c2c(nc3c(-c4ccc(OC(F)F)cc4Cl)c(C)nn13)CCC2 | – |
| 49 | – | CCC(CC)Nc1c2c(nc3c(-c4ccc(OC)cc4SC)c(C)nn13)CCC2 | – |
| 6 | 31 | CCC(CC)Nc1cc(C)nc2c(-c3ccc(OC)cc3Cl)c(C)nn12 | – |
| 97 | – | CCc1nn2c(NC(CC)CC)c3c(nc2c1-c1ccc(OC)cc1C)CCC3 | – |
| 37 | 170 | CCC(CC)Nc1c2c(nc3c(-c4ccc(OC)cc4C)c(C)nn13)CCC2 | – |
| 170 | – | CCC(CC)Nc1c2c(nc3c(-c4ccc(OC)cc4C)c(C)nn13)CCN2 | – |
| 37 | 150 | CCC(CC)Nc1c2c(nc3c(-c4ccc(OC)cc4C)c(C)nn13)CSC2 | – |
| 4 | 40 | CCC(CC)Nc1c2c(nc3c(-c4ccc(OC)cc4Cl)c(C)nn13)CCC2 [ONO-2333MS] | Activity (Rattus norvegicus [3]): Active; half-life [4]: 4.7 h; Vd [5]: 1.78 L/kg; bioavailability [6]: 22%; Tmax [7]: 1 h; IC50 [8]: 7 nM; Kp at 1 h [9]: 0.4; Cmax [10]: 87.1 ng/mL; half-life [11]: 7.8 h; EC50 [12]: 40 nM; AUC(0-inf) [13]: 608 ng·h/mL; Activity (Rattus norvegicus [14]): Active; clearance [15]: 18 mL/min/kg; AUC(0-inf) [16]: 278 ng·h/mL |
| 31 | 640 | CCC(CC)Nc1c2c(nc3c(-c4ccc(OC)cc4C)c(C)nn13)CCO2 | – |
| 490 | – | CCC(CC)Nc1c2c(nc3c(-c4ccc(OC)cc4C)c(C4CCC4)nn13)CCC2 | – |
| 38 | – | CCC(CC)Nc1c2c(nc3c(-c4ccc(N(C)C)cc4C)c(C)nn13)CCC2 | – |
| 15 | – | CCC(CC)Nc1c2c(nc3c(-c4ccc(OC(F)(F)F)cc4Cl)c(C)nn13)CCC2 | – |
| 22 | 47 | CCC(CC)Nc1c2c(nc3c(-c4cc(C)c(OC)cc4C)c(C)nn13)CCC2 | – |
| 84 | 8 | CCC(CC)Nc1c2c(nc3c(-c4ccc(OC)cc4Cl)c(C)nn13)OCC2 | – |
| 49 | 100 | CCC(CC)Nc1c(C)c(C)nc2c(-c3ccc(OC)cc3Cl)c(C)nn12 | – |
| 59 | – | CCC(CC)Nc1c2c(nc3c(-c4ccc(OC)cc4C)c(C(F)(F)F)nn13)CCC2 | – |
| 620 | – | CCC(CC)Nc1c2c(nc3c(-c4ccc(OC)cc4C)c(CSC)nn13)CCC2 | – |
| 9 | 80 | CCC(CC)Nc1c2c(nc3c(-c4c(C)cc(OC)cc4C)c(C)nn13)CCC2 | – |
| 820 | – | CCC(CC)Nc1c2c(nc3c(-c4cc(C)ccc4C)c(C)nn13)CCC2 | – |

— ChEMBL document CHEMBL1817601, “6,7-Dihydro-5H-cyclopenta[d]pyrazolo[1,5-a]pyrimidines and their derivatives as novel corticotropin-releasing factor 1 receptor antagonists” (Bioorg Med Chem, 2011)
